From ChEMBL document CHEMBL5303300, “EUbOPEN Chemogenomics Library - Multiplex” (2023)
“And” between values parts separate entries of the source, which are not always exact repeats. Equal values may be shown once.

Tested on: HEK-293T
Assay: Multiplex assay against HEK293T
Assay type: toxicity, cell-based
Settings: human, number of replicates 2
How it was run: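 Compound was added to live cells that had been stained at seeding with Hoechst33342, BioTracker Green Microtubule Cytoskeleton Dye, MitoTracker Red and Annexin V Alexa Fluor 680, and imaging followed on a CQ1 microscope at 37°C and 5% CO2. CellPathfinder machine-learning gating divided cells into Hoechst high-intensity objects or normal cells, normal cells into healthy, pyknosed or fragmented nuclei, and pyknosed cells into mitotic or apoptotic. Tubulin, mitochondrial-mass and membrane-permeability phenotypes are per cents of healthy-nucleus cells.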

[1] = 12 h, 1 µM, compound concentration 1 uM
[2] = 12 h, 10 µM, compound concentration 10 uM
[3] = 24 h, 1 µM, compound concentration 1 uM
[4] = 24 h, 10 µM, compound concentration 10 uM
[5] = 48 h, 1 µM, compound concentration 1 uM
[6] = 48 h, 10 µM, compound concentration 10 uM

SMILES: CNS(=O)(=O)c1ccc(N(C)C)c(Nc2ncnc3cc(OC)c(OC)cc23)c1
- Population Apoptotic (%) [1]: 51% and 45%
- Population Fragmented Nuclei (%) [1]: 3% and 2%
- Population Healthy Nuclei (%) [1]: 81% and 83%
- Population Hoechst High Intensity Objects (%) [1]: 5% and 8%
- Population Membrane Permeable-Phenotype (%) [1]: 2%
- Population Mitochondria Different-Phenotype (%) [1]: 17% and 12%
- Population Mitotic Cells (%) [1]: 48% and 54%
- Population Normal (%) [1]: 94% and 91%
- Population Pyknosed Nuclei (%) [1]: 14%
- Population Tubulin-Different-Phenotype (%) [1]: 37% and 34%
- Total Cell Count [1]: 547 and 550
- Population Apoptotic (%) [2]: 47% and 54%
- Population Fragmented Nuclei (%) [2]: 2% and 3%
- Population Healthy Nuclei (%) [2]: 87% and 88%
- Population Hoechst High Intensity Objects (%) [2]: 7%
- Population Membrane Permeable-Phenotype (%) [2]: 2% and 1%
- Population Mitochondria Different-Phenotype (%) [2]: 26% and 24%
- Population Mitotic Cells (%) [2]: 52% and 45%
- Population Normal (%) [2]: 92%
- Population Pyknosed Nuclei (%) [2]: 9% and 8%
- Population Tubulin-Different-Phenotype (%) [2]: 59%
- Total Cell Count [2]: 607
- Population Apoptotic (%) [3]: 45% and 47%
- Population Fragmented Nuclei (%) [3]: 5% and 7%
- Population Healthy Nuclei (%) [3]: 86% and 84%
- Population Hoechst High Intensity Objects (%) [3]: 7% and 6%
- Population Membrane Permeable-Phenotype (%) [3]: 3% and 1%
- Population Mitochondria Different-Phenotype (%) [3]: 4%
- Population Mitotic Cells (%) [3]: 54% and 52%
- Population Normal (%) [3]: 92% and 93%
- Population Pyknosed Nuclei (%) [3]: 8%
- Population Tubulin-Different-Phenotype (%) [3]: 13% and 17%
- Total Cell Count [3]: 888 and 859
- Population Apoptotic (%) [4]: 53% and 62%
- Population Fragmented Nuclei (%) [4]: 3% and 5%
- Population Healthy Nuclei (%) [4]: 89% and 87%
- Population Hoechst High Intensity Objects (%) [4]: 8% and 11%
- Population Membrane Permeable-Phenotype (%) [4]: 1%
- Population Mitochondria Different-Phenotype (%) [4]: 16% and 20%
- Population Mitotic Cells (%) [4]: 46% and 37%
- Population Normal (%) [4]: 91% and 88%
- Population Pyknosed Nuclei (%) [4]: 7%
- Population Tubulin-Different-Phenotype (%) [4]: 51% and 49%
- Total Cell Count [4]: 699 and 675
- Population Apoptotic (%) [5]: 18% and 9%
- Population Fragmented Nuclei (%) [5]: 13% and 11%
- Population Healthy Nuclei (%) [5]: 83% and 85%
- Population Hoechst High Intensity Objects (%) [5]: 7% and 8%
- Population Membrane Permeable-Phenotype (%) [5]: 5% and 3%
- Population Mitochondria Different-Phenotype (%) [5]: 0%
- Population Mitotic Cells (%) [5]: 81% and 90%
- Population Normal (%) [5]: 92% and 91%
- Population Pyknosed Nuclei (%) [5]: 3%
- Population Tubulin-Different-Phenotype (%) [5]: 5%
- Total Cell Count [5]: 2132 and 1975
- Population Apoptotic (%) [6]: 20% and 37%
- Population Fragmented Nuclei (%) [6]: 11% and 8%
- Population Healthy Nuclei (%) [6]: 86% and 87%
- Population Hoechst High Intensity Objects (%) [6]: 12%
- Population Membrane Permeable-Phenotype (%) [6]: 3% and 2%
- Population Mitochondria Different-Phenotype (%) [6]: 2%
- Population Mitotic Cells (%) [6]: 80% and 62%
- Population Normal (%) [6]: 87%
- Population Pyknosed Nuclei (%) [6]: 2% and 4%
- Population Tubulin-Different-Phenotype (%) [6]: 39%
- Total Cell Count [6]: 1182 and 985

SMILES: C=CC(=O)Nc1cccc(C)c1Nc1ncc2cc(-c3c(Cl)c(OC)cc(OC)c3Cl)ccc2n1
- Population Apoptotic (%) [1]: 39% and 35%
- Population Fragmented Nuclei (%) [1]: 3%
- Population Healthy Nuclei (%) [1]: 87%
- Population Hoechst High Intensity Objects (%) [1]: 7% and 5%
- Population Membrane Permeable-Phenotype (%) [1]: 2% and 1%
- Population Mitochondria Different-Phenotype (%) [1]: 16% and 12%
- Population Mitotic Cells (%) [1]: 60% and 64%
- Population Normal (%) [1]: 92% and 94%
- Population Pyknosed Nuclei (%) [1]: 8% and 9%
- Population Tubulin-Different-Phenotype (%) [1]: 40% and 41%
- Total Cell Count [1]: 760 and 929
- Population Apoptotic (%) [2]: 71% and 67%
- Population Fragmented Nuclei (%) [2]: 4%
- Population Healthy Nuclei (%) [2]: 71% and 77%
- Population Hoechst High Intensity Objects (%) [2]: 20% and 14%
- Population Membrane Permeable-Phenotype (%) [2]: 2% and 3%
- Population Mitochondria Different-Phenotype (%) [2]: 42% and 39%
- Population Mitotic Cells (%) [2]: 28% and 32%
- Population Normal (%) [2]: 79% and 85%
- Population Pyknosed Nuclei (%) [2]: 24% and 18%
- Population Tubulin-Different-Phenotype (%) [2]: 55% and 47%
- Total Cell Count [2]: 374 and 381
- Population Apoptotic (%) [3]: 35% and 39%
- Population Fragmented Nuclei (%) [3]: 6% and 4%
- Population Healthy Nuclei (%) [3]: 85% and 88%
- Population Hoechst High Intensity Objects (%) [3]: 5% and 7%
- Population Membrane Permeable-Phenotype (%) [3]: 1% and 0%
- Population Mitochondria Different-Phenotype (%) [3]: 4% and 6%
- Population Mitotic Cells (%) [3]: 64% and 60%
- Population Normal (%) [3]: 94% and 92%
- Population Pyknosed Nuclei (%) [3]: 7%
- Population Tubulin-Different-Phenotype (%) [3]: 26% and 25%
- Total Cell Count [3]: 1252 and 1297
- Population Apoptotic (%) [4]: 70% and 60%
- Population Fragmented Nuclei (%) [4]: 5% and 3%
- Population Healthy Nuclei (%) [4]: 71% and 77%
- Population Hoechst High Intensity Objects (%) [4]: 17% and 11%
- Population Membrane Permeable-Phenotype (%) [4]: 2% and 0%
- Population Mitochondria Different-Phenotype (%) [4]: 32% and 24%
- Population Mitotic Cells (%) [4]: 29% and 40%
- Population Normal (%) [4]: 83% and 88%
- Population Pyknosed Nuclei (%) [4]: 23% and 18%
- Population Tubulin-Different-Phenotype (%) [4]: 32% and 29%
- Total Cell Count [4]: 453 and 428
- Population Apoptotic (%) [5]: 12%
- Population Fragmented Nuclei (%) [5]: 12% and 9%
- Population Healthy Nuclei (%) [5]: 84% and 87%
- Population Hoechst High Intensity Objects (%) [5]: 8% and 11%
- Population Membrane Permeable-Phenotype (%) [5]: 5% and 2%
- Population Mitochondria Different-Phenotype (%) [5]: 0% and 1%
- Population Mitotic Cells (%) [5]: 87%
- Population Normal (%) [5]: 91% and 88%
- Population Pyknosed Nuclei (%) [5]: 2% and 3%
- Population Tubulin-Different-Phenotype (%) [5]: 10% and 15%
- Total Cell Count [5]: 3082 and 2641
- Population Apoptotic (%) [6]: 50% and 52%
- Population Fragmented Nuclei (%) [6]: 5% and 3%
- Population Healthy Nuclei (%) [6]: 84% and 85%
- Population Hoechst High Intensity Objects (%) [6]: 11% and 8%
- Population Membrane Permeable-Phenotype (%) [6]: 1%
- Population Mitochondria Different-Phenotype (%) [6]: 8% and 9%
- Population Mitotic Cells (%) [6]: 50% and 47%
- Population Normal (%) [6]: 88% and 91%
- Population Pyknosed Nuclei (%) [6]: 9% and 11%
- Population Tubulin-Different-Phenotype (%) [6]: 12%
- Total Cell Count [6]: 751 and 603
